Experimental data: ChEMBL document CHEMBL1149042, “Antihypertensive activity of 6-O-galloyl-D-glucose, a phenolic glycoside from Sapium sebiferum” (1994)
The source made the active and inactive calls. No cut-off for these calls is given here.

What was measured:
[1] = system: Rattus norvegicus; assay: Antihypertensive activity in SHR rat assessed as changes in tail arterial mean blood pressure at 1 mg/kg, iv; format: functional, Artery
Procedure, shortened: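 Conscious SHR (250–280 g) with systemic pressure above 180 mm Hg, given a single bolus in Locke-Ringer solution into the cannulated femoral vein over 20 sec. Tail arterial mean pressure was taken by indirect tail-cuff with a photoelectric pulse sensor at 28 ± 1° without pre-warming, at 10-min intervals. Controls received vehicle.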

[2] = system: Rattus norvegicus; assay: Antihypertensive activity in SHR rat assessed as reversible inhibition of pentobarbitol-induced increase in blood pressure at 20 mg/kg after 2 hrs; format: functional, organism-based; parameters: dose 20 mg/kg
Procedure, shortened: (§1)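 SHR rats (250–280 g) with systemic pressure above 180 mm Hg were used. Compound in Locke-Ringer solution was given as a single iv bolus over 20 sec into a cannulated femoral vein. Pressure was read by indirect tail-cuff with a photoelectric pulse sensor at 28 °C without pre-warming, every 10 min, versus pre-dose control. Controls received vehicle. Activity required a significant fall lasting at least 30 min.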

[3] = system: Rattus norvegicus; assay: Antihypertensive activity in iv dosed SHR rat assessed as reduction in pentobarbitol-induced increase in blood pressure; format: functional, organism-based
[4] = system: Rattus norvegicus; assay: Antihypertensive activity in iv dosed SHR rat assessed as changes in tail arterial mean blood pressure relative to control; format: functional, organism-based; settings: Artery; procedure, shortened: as §1
[5] = system: Rattus norvegicus; assay: Antihypertensive activity in SHR rat assessed as changes in tail arterial mean blood pressure at 5 mg/kg, iv; format: functional, Artery; procedure, shortened: as §1
[6] = system: Rattus norvegicus; assay: Antihypertensive activity in adrenalectomized anesthetized SHR rat assessed as reduction of mean blood pressure at 10 mg/kg, iv; format: functional
Procedure, shortened: (§2)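 Anaesthetized SHR given a single iv bolus. For adrenalectomized rats, bilateral adrenalectomy was done by dorsal approach under ether, with 24 h recovery before use. Sham-operated rats served as controls. Mean arterial pressure was recorded against vehicle-treated controls. Values are mean ± S.D. of 8 animals, and significance was tested by Dunnett's t-test.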

[7] = system: Rattus norvegicus; assay: Antihypertensive activity in sham operated anesthetized SHR rat assessed as reduction of mean blood pressure at 10 mg/kg, iv; format: functional; procedure, shortened: as §2
[8] = system: Rattus norvegicus; assay: Vasorelaxation activity in SHR rat assessed as reduction of Bay-K 8644-induced mean arterial blood pressure at 5 mg/kg, iv after 20 mins; format: functional
[9] = system: Rattus norvegicus; assay: Inhibition of noradrenaline release in sham operated anesthetized SHR rat plasma at 5 mg/kg, iv after 20 mins; format: functional
Procedure, shortened: (§3)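 Plasma was sampled 20 min after a single iv bolus in anaesthetized adrenalectomized rats (bilateral, dorsal approach under ether, 24 h recovery) or sham-operated SHR. Blood (2 ml) came from the optic sinus under ether and was spun at 5,000 × g for 10 min at 4°. Plasma (200 μl) received 20 ng DHBA internal standard and was adsorbed onto alumina with 30 min shaking. Vehicle-treated rats were controls, n=8, mean ± S.D.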

[10] = system: Rattus norvegicus; assay: Inhibition of noradrenaline release in sham operated anesthetized SHR rat plasma at 15 mg/kg, iv after 20 mins; format: functional; procedure, shortened: as §3
[11] = system: Rattus norvegicus; assay: Antihypertensive activity in adrenalectomized anesthetized SHR rat assessed as reduction of mean blood pressure at 15 mg/kg, iv; format: functional; procedure, shortened: as §2
[12] = system: Rattus norvegicus; assay: Inhibition of noradrenaline release in adrenalectomized anesthetized SHR rat plasma at 10 mg/kg, iv after 20 mins; format: functional; procedure, shortened: as §3
[13] = system: Rattus norvegicus; assay: Antihypertensive activity in adrenalectomized anesthetized SHR rat assessed as reduction of mean blood pressure at 5 mg/kg, iv; format: functional; procedure, shortened: as §2
[14] = system: Rattus norvegicus; assay: Vasorelaxation activity in anesthetized normotensive rat assessed as reduction of Bay-K 8644-induced mean arterial blood pressure at 10 mg/kg, iv after 20 mins
[15] = system: Rattus norvegicus; assay: Vasorelaxation activity in SHR rat assessed as reduction of methoxamine-induced mean arterial blood pressure at 10 mg/kg, iv after 20 mins; format: functional
[16] = system: Rattus norvegicus; assay: Antihypertensive activity in sham operated anesthetized SHR rat assessed as reduction of mean blood pressure at 15 mg/kg, iv; format: functional; procedure, shortened: as §2
[17] = system: Rattus norvegicus; assay: Inhibition of noradrenaline release in adrenalectomized anesthetized SHR rat plasma at 5 mg/kg, iv after 20 mins; format: functional; procedure, shortened: as §3
[18] = system: Rattus norvegicus; assay: Vasorelaxation activity in SHR rat assessed as reduction of methoxamine-induced mean arterial blood pressure at 15 mg/kg, iv after 20 mins; format: functional
[19] = system: Rattus norvegicus; assay: Inhibition of noradrenaline release in adrenalectomized anesthetized SHR rat plasma at 1 mg/kg, iv after 20 mins; format: functional; procedure, shortened: as §3
[20] = system: Rattus norvegicus; assay: Vasorelaxation activity in anesthetized normotensive rat assessed as reduction of Bay-K 8644-induced mean arterial blood pressure at 15 mg/kg, iv after 20 mins
[21] = system: Rattus norvegicus; assay: Inhibition of noradrenaline release in sham operated anesthetized SHR rat plasma at 1 mg/kg, iv after 20 mins; format: functional; procedure, shortened: as §3
[22] = system: Rattus norvegicus; assay: Vasorelaxation activity in SHR rat assessed as reduction of methoxamine-induced mean arterial blood pressure at 5 mg/kg, iv after 20 mins; format: functional
[23] = system: Rattus norvegicus; assay: Antihypertensive activity in sham operated anesthetized SHR rat assessed as reduction of mean blood pressure at 1 mg/kg, iv; format: functional; procedure, shortened: as §2
[24] = system: Rattus norvegicus; assay: Inhibition of noradrenaline release in adrenalectomized anesthetized SHR rat plasma at 15 mg/kg, iv after 20 mins; format: functional; procedure, shortened: as §3
[25] = system: Rattus norvegicus; assay: Antihypertensive activity in adrenalectomized anesthetized SHR rat assessed as reduction of mean blood pressure at 1 mg/kg, iv; format: functional; procedure, shortened: as §2
[26] = system: Rattus norvegicus; assay: Inhibition of noradrenaline release in sham operated anesthetized SHR rat plasma at 10 mg/kg, iv after 20 mins; format: functional; procedure, shortened: as §3
[27] = system: Rattus norvegicus; assay: Antihypertensive activity in sham operated anesthetized SHR rat assessed as reduction of mean blood pressure at 5 mg/kg, iv; format: functional; procedure, shortened: as §2
[28] = system: Rattus norvegicus; assay: Antihypertensive activity in SHR rat assessed as reduction in pentobarbitol-induced increase in blood pressure at 0.1 mg/kg, iv; format: functional; procedure, shortened: as §1

Q: Which Activity [1] does the source give for `O=C(OC[C@H]1O[C@@H](O)[C@H](O)[C@@H](O)[C@@H]1O)c1cc(O)c(O)c(O)c1` here?
A: Its Activity is 17.3 mmHg.

Q: What about the Activity [2] of the same molecule?
A: Its Activity is “Active”.

Q: And the Activity [3]?
A: Its Activity is “Active”.

Q: What about the Activity [4] of the same molecule?
A: The Activity was “Dose-dependent effect”.

Q: What about the Activity [5] of the same molecule?
A: Its Activity is 29.6 mmHg.

Q: What does the source list for `COC(=O)C1=C(C)NC(C)=C(C(=O)OC)C1c1ccccc1[N+](=O)[O-]` [NIFEDIPINE]?
A: Activity [6]: 132.4 mmHg; Activity [1]: 10.8 mmHg; Activity [7]: 140.9 mmHg; Activity [8]: 34.1 mmHg; Activity [9]: 2.04 pmol/mL; Activity [10]: 1.28 pmol/mL; Activity [11]: 110.4 mmHg; Activity [12]: 1.49 pmol/mL; Activity [13]: 143.8 mmHg; Activity [14]: 23.6 mmHg; Activity [15]: 29.8 mmHg; Activity [16]: 118.7 mmHg; Activity [17]: 1.76 pmol/mL; Activity [18]: 17.1 mmHg; Activity [19]: 2.04 pmol/mL; Activity [20]: 14.3 mmHg; Activity [21]: 2.37 pmol/mL; Activity [22]: 36.3 mmHg; Activity [23]: 168.4 mmHg; Activity [24]: 1.12 pmol/mL; Activity [25]: 161.1 mmHg; Activity [26]: 1.62 pmol/mL; Activity [27]: 151.2 mmHg

Q: With `COc1cc2nc(N3CCN(C(=O)c4ccco4)CC3)nc(N)c2cc1OC` [PRAZOSIN] as the molecule, how does the Activity [28] read?
A: Its Activity is 31.4 mmHg.
